Fewer inactive variants are shown than the library holds.
B1: tRNA (parent)
chain: GUUCCGUUGGCGUAAUGGUAACGCGUCUCCCUCCUAAGGAGAAGACUGCGGGUUCGAGUCCCGUACGGAACG

Variants of: B1
Experiment: yeast fitness relative to wild type (ratio to wild type); higher = fitter; tRNA-Arg(CCU), competitive growth, 37 C, YPD
Outline: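 Variants of the tRNA-Arg(CCU) gene, chemically synthesised with a 3% per-site mutation rate at 69 sites, were placed at the native genomic locus in Saccharomyces cerevisiae. The pooled strains were competed in YPD at 37°C for 24 hours in six parallel replicates. Gene amplicons from the start population and from each end population were read by 100-nucleotide paired-end sequencing. Darwinian fitness relative to wild type came from changes in genotype frequencies; genotypes needed ≥ 100 starting reads, and estimates < 0.5 were set to 0.5.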
For G17C U19A C49G C66U, the yeast fitness was ≤ 0.5.
In the case of C4A C33U A36C A40G, the yeast fitness is reported as ≤ 0.5.
With U13A A15G C31G G58C the yeast fitness was ≤ 0.5.
For U3C A42G, the yeast fitness was 0.883.
For G6A G10C A15U C61A, the yeast fitness was ≤ 0.5.
Work on G6A C66A yielded a yeast fitness of 0.879.
G12A G44C C49G gave a yeast fitness of 0.799.
With G23A C61A the yeast fitness was 0.539.
Work on C5A U32C yielded a yeast fitness of 0.928.
With C27G A37G U53A the yeast fitness was 0.632.
For A20C C30G C55A G67A, the yeast fitness was ≤ 0.5.
C27G A36G A69U gave a yeast fitness of 0.641.
For A14C A45C C60G, the yeast fitness was ≤ 0.5.
In the case of A21G U26C C29U G56C A69U, the yeast fitness is reported as ≤ 0.5.
A45C C62A gave a yeast fitness of 0.622.
Work on C4A U32C C46G yielded a yeast fitness of 0.599.
With C4A C22G A37U U47A C62U the yeast fitness was ≤ 0.5.
U13A C27U C66U showed a yeast fitness of 0.787.
In the case of C30A U53A C66U, the yeast fitness is reported as ≤ 0.5.
For A21G C27G C49U, the yeast fitness was 0.557.
C4U A45U C66U gave a yeast fitness of 0.656.
With G9C C62U G67C the yeast fitness was ≤ 0.5.
In the case of C4G A20U G50A G58C C66U, the yeast fitness is reported as ≤ 0.5.
With C5G U16A C34G G39C C55A A57C the yeast fitness was ≤ 0.5.
In the case of C5U U8C G17C C31A G68A, the yeast fitness is reported as ≤ 0.5.
For C29G U35A A36C A65G C66G, the yeast fitness was ≤ 0.5.
U2C A14C A40G gave a yeast fitness of 0.775.
For C4G G17A A57G, the yeast fitness was ≤ 0.5.
With A40C G44C C55G the yeast fitness was ≤ 0.5.
For G10C U13C G18C C27U C33G C46A C55U U64A G68C A70U, the yeast fitness was ≤ 0.5.
Variant G39U G52A has a yeast fitness of 0.779.
In the case of A37U A65U C66G, the yeast fitness is reported as ≤ 0.5.
For G17C C55U A69U A70U, the yeast fitness was ≤ 0.5.
With A37G A43U the yeast fitness was 0.631.
U7A U28G C30A G52A A69U showed a yeast fitness of 0.607.
With C4G A14G U26C A36G A37C G51C the yeast fitness was ≤ 0.5.
With C4U C29A C31G A42C A45U G51C the yeast fitness was ≤ 0.5.
With A21C G52A the yeast fitness was 0.636.
C4U C31U A45C C46U gave a yeast fitness of 1.01.
G6A U8C C62U gave a yeast fitness of 0.604.
For A21U U53A A65C G67A, the yeast fitness was 0.682.
For G9C C11G, the yeast fitness was 0.525.
G44A G48A showed a yeast fitness of 0.96.
In the case of U3A C24G C31U C62U A65C, the yeast fitness is reported as ≤ 0.5.
For U2A C4G U8A G12A G48A A69C, the yeast fitness was 0.544.
In the case of A15C G41C A45C, the yeast fitness is reported as ≤ 0.5.
A40G C62A A70C gave a yeast fitness of 0.595.
In the case of U16G U26A C34U C62A, the yeast fitness is reported as ≤ 0.5.
Variant G6A C61U has a yeast fitness of 0.902.
For C30G C33G, the yeast fitness was ≤ 0.5.
In the case of C30U C34G C46U C55U G67C, the yeast fitness is reported as ≤ 0.5.
Variant C27A G51C has a yeast fitness of 0.704.
Work on A43U G56A G63A yielded a yeast fitness of 0.773.
U7G C27U C49U gave a yeast fitness of 0.59.
Work on C4A G25A A45U yielded a yeast fitness of 0.593.
In the case of A20C C24U A42U U59C A69U, the yeast fitness is reported as 0.535.
With C22U G25A A42C C49G U59A A65U the yeast fitness was ≤ 0.5.
For G51C A57G C61U A65C, the yeast fitness was ≤ 0.5.
For C4A G23A G25C G51A, the yeast fitness was 0.607.
U28C U54C showed a yeast fitness of 0.909.
In the case of U7C G25A U59C A69C, the yeast fitness is reported as ≤ 0.5.
For U16C G23C C29G A43U G50A A65C, the yeast fitness was ≤ 0.5.
For U3C C5A C11G A20U G25C U32A, the yeast fitness was ≤ 0.5.
A20G G48A A70G showed a yeast fitness of 0.803.
For U7A A15C A57G, the yeast fitness was ≤ 0.5.
With G12A C27U C30A C55U A57C the yeast fitness was ≤ 0.5.
Variant C4U G9A C29U has a yeast fitness of 0.567.
C11A U54C gave a yeast fitness of 0.596.
Work on A21C G50C yielded a yeast fitness of 0.584.
C4U G41C C55G showed a yeast fitness of 0.539.
In the case of U2G A21U G67C, the yeast fitness is reported as ≤ 0.5.
Variant C33U G63C has a yeast fitness of 0.545.
In the case of G6C C31U A36G G52C G68A, the yeast fitness is reported as ≤ 0.5.
With U8A U19C A21C G39C C61U the yeast fitness was ≤ 0.5.
Variant U16G G44C C62U has a yeast fitness of 0.566.
With U7G C22G G50A G67A the yeast fitness was ≤ 0.5.
In the case of U19A C61G G67A, the yeast fitness is reported as ≤ 0.5.
In the case of C4A U35A A37U, the yeast fitness is reported as ≤ 0.5.
U8A C49U showed a yeast fitness of 0.779.
C27A C31G C61U showed a yeast fitness of 0.669.
With C30G A45C C61A G67C the yeast fitness was ≤ 0.5.
For C22G A40U U54A, the yeast fitness was ≤ 0.5.
With A15U A40U G52A the yeast fitness was ≤ 0.5.
In the case of G10C U16C A20G, the yeast fitness is reported as ≤ 0.5.
Work on C31U C66U G67A yielded a yeast fitness of 0.596.
In the case of G23C C30G A70G, the yeast fitness is reported as ≤ 0.5.
In the case of U8A U26C G39C A43G, the yeast fitness is reported as ≤ 0.5.
C11U C29U G48A showed a yeast fitness of 0.621.
Variant A21G C46U C55G has a yeast fitness of 0.603.
For U28A A57G C60A, the yeast fitness was 0.569.
Work on A15G U28A C34G C46A yielded a yeast fitness of 0.501.
C5U U16G A65C gave a yeast fitness of 0.612.
In the case of G12C U54G, the yeast fitness is reported as 0.657.
With U8C C30G C49A G67A G68A the yeast fitness was ≤ 0.5.
In the case of C46A C61G A69C, the yeast fitness is reported as 0.501.
For U3G U7A G9A U28C A40U, the yeast fitness was ≤ 0.5.
Work on C33U C34U G50A yielded a yeast fitness of 0.608.
For U8C G9A C22G U32G C49G, the yeast fitness was ≤ 0.5.
In the case of G17C A20G, the yeast fitness is reported as 0.553.
For U13C G25C C60U C62U, the yeast fitness was ≤ 0.5.
In the case of G12A A36G U47G, the yeast fitness is reported as 0.584.
C46G G68A gave a yeast fitness of 0.825.
With U2A U3A U59G the yeast fitness was ≤ 0.5.
For C31G C49G C62U G67C, the yeast fitness was ≤ 0.5.
In the case of U19G G48A C49A, the yeast fitness is reported as 0.574.
In the case of U7G U16C C30A, the yeast fitness is reported as ≤ 0.5.
With U13C A42G G56U the yeast fitness was ≤ 0.5.
U3C G9A A69C gave a yeast fitness of 0.905.
In the case of A15C A43G C46A A70C, the yeast fitness is reported as ≤ 0.5.
G10A A36U A43G showed a yeast fitness of 0.607.
With C11G U26C C49G the yeast fitness was ≤ 0.5.
C5G C60A A69C gave a yeast fitness of 0.532.
With C24U C31G C61G the yeast fitness was 0.513.
C5G C30G G67C showed a yeast fitness of 0.543.
With A15U A43U C55G the yeast fitness was ≤ 0.5.
With G9A C46G C61A the yeast fitness was ≤ 0.5.
With C5U C11G C33A the yeast fitness was 0.557.
For G17A C22U A37C C55U, the yeast fitness was ≤ 0.5.
In the case of G10C C11U C22G C27G C33G A42C, the yeast fitness is reported as ≤ 0.5.
U7G A21G gave a yeast fitness of 0.816.
Variant U7G A21C has a yeast fitness of 0.588.
For U3A A14G C24G A42C, the yeast fitness was 0.54.
In the case of A43G C61G C62U, the yeast fitness is reported as ≤ 0.5.
C27U C31G A69U showed a yeast fitness of 0.624.
With G10A G17A U28C C30G A45C C49U the yeast fitness was ≤ 0.5.
For C31G C60G C62A, the yeast fitness was 0.624.
Work on G44C U53C yielded a yeast fitness of 0.797.
With C30A A37C C60A G67C the yeast fitness was ≤ 0.5.
In the case of A20G G25C U35C G58C, the yeast fitness is reported as ≤ 0.5.
With C31G A40G C46A U54C C55G the yeast fitness was ≤ 0.5.
In the case of C5G G9C A57U, the yeast fitness is reported as ≤ 0.5.
With C5G G51C U54A the yeast fitness was ≤ 0.5.
For G38C A45G U59A, the yeast fitness was ≤ 0.5.
Work on A21C C49A yielded a yeast fitness of 0.742.
Variant C46U U47C has a yeast fitness of 0.911.
In the case of A45U G56C A57G G68U, the yeast fitness is reported as ≤ 0.5.
In the case of G6C C22A C31G A70C, the yeast fitness is reported as ≤ 0.5.
In the case of G6A G52C C66U, the yeast fitness is reported as 0.584.
In the case of U2A C60G G63C, the yeast fitness is reported as ≤ 0.5.
In the case of C11G A14G A21U A40U U54A C55U, the yeast fitness is reported as ≤ 0.5.
In the case of C27U C62A C66U, the yeast fitness is reported as ≤ 0.5.
Work on U3C C24A C29U G67U yielded a yeast fitness of 0.522.
For G9A G58C, the yeast fitness was 0.895.
G12C A57G gave a yeast fitness of 0.974.
C27U U28A A40U gave a yeast fitness of 0.671.
Variant C30U A45G has a yeast fitness of 0.781.
C4G G9A A21C C22A C66U showed a yeast fitness of 0.559.
Variant G18A A20U A69U has a yeast fitness of 0.686.
For G9C A21U C27U, the yeast fitness was ≤ 0.5.
With C24A U26A A43U C55A C66U the yeast fitness was ≤ 0.5.
C5U C29A gave a yeast fitness of 0.569.
For C5A G39A U59A, the yeast fitness was ≤ 0.5.
In the case of C27U C31U A40U A45U C49G A65C, the yeast fitness is reported as ≤ 0.5.
For A20U G23C A45U G58A A70C, the yeast fitness was ≤ 0.5.
Variant U7C C61G has a yeast fitness of 0.634.
In the case of C27U G63C, the yeast fitness is reported as 0.715.
Variant G17C G48A A65C has a yeast fitness of 0.654.
Variant U32C G41C G50A C61G has a yeast fitness of 0.565.
With G10A U16A A65C the yeast fitness was ≤ 0.5.
With G10A G39C C62U G63A A70U the yeast fitness was ≤ 0.5.
In the case of C24A U53C, the yeast fitness is reported as 0.598.
With A14U U35G the yeast fitness was ≤ 0.5.
In the case of C29A A45U, the yeast fitness is reported as 0.524.
In the case of U54A C61U, the yeast fitness is reported as 0.715.
For U28C G48A, the yeast fitness was 0.866.
G23C C31A gave a yeast fitness of 0.633.
Variant A20G A57U has a yeast fitness of 0.649.

Source: the RNAGym collection of RNA variant scans (doi:10.1126/science.aae0568)
